Experimental data published in ChEMBL document CHEMBL1123918, “Thromboxane synthetase inhibitors and antihypertensive agents. 4. N-[(1H-imidazol-1-yl)alkyl] derivatives of quinazoline-2,4(1H,3H)-diones, quinazolin-4(3H)-ones, and 1,2,3-benzotriazin-4(3H)-ones” (J Med Chem, 1987).
The source made the active and inactive calls. No cut-off for these calls is given here.

How the values were obtained:
Oryctolagus cuniculus [1] = assay: Tested for inhibition of thromboxane formation in rabbit platelets at 3 hr by administration of 0.3 mg/kg intravenous bolus dose; format: functional
Summary of the method: (§1)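 Rabbits given compound in 0.9% sterile saline IV, as a bolus or by infusion pump. Blood drawn 5 min predose and at 0.5, 1, 2 and 3 h, then clotted 2 h at 37 °C and held 2 h on ice. Serum mixed with indomethacin, stored at -20 °C, and diluted in pH 7.4 phosphate buffer. TXB2 measured by direct RIA.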

Oryctolagus cuniculus [2] = assay: Tested for inhibition of thromboxane formation in rabbit platelets at 0.5 hr by administration of 0.1 mg/kg intravenous bolus dose; format: functional; summary of the method: as §1
Oryctolagus cuniculus [3] = assay: Tested for inhibition of thromboxane formation in rabbit platelets at 0.5 hr by administration of 0.3 mg/kg intravenous bolus dose; format: functional; summary of the method: as §1
Oryctolagus cuniculus [4] = assay: Tested for inhibition of thromboxane formation in rabbit platelets at 1.0 hr by administration of 0.3 mg/kg intravenous bolus dose; format: functional; summary of the method: as §1
Oryctolagus cuniculus [5] = assay: Tested for inhibition of thromboxane formation in rabbit platelets at 1.0 hr by administration of 0.5 mg/kg/h perfused dose; format: functional; summary of the method: as §1
Oryctolagus cuniculus [6] = assay: Tested for inhibition of thromboxane formation in rabbit platelets at 2 hr by administration of 0.1 mg/kg intravenous bolus dose; format: functional; summary of the method: as §1
Oryctolagus cuniculus [7] = assay: Tested for inhibition of thromboxane formation in rabbit platelets at 2 hr by administration of 0.3 mg/kg intravenous bolus dose; format: functional; summary of the method: as §1
Homo sapiens = organism: Homo sapiens; assay: Tested for inhibition of thromboxane formation in human platelets; format: functional
Summary of the method: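 Platelets from four healthy human volunteers were isolated with a small amount of prostaglandin E1 to prevent aggregation, then treated with compound, standard or vehicle. TXB2 measured by direct RIA. IC50 is read graphically from percent inhibition vs log concentration curves.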

Oryctolagus cuniculus [8] = assay: Tested for inhibition of thromboxane formation in rabbit platelets at 1.0 hr by administration of 0.1 mg/kg intravenous bolus dose; format: functional; summary of the method: as §1
Oryctolagus cuniculus [9] = assay: Tested for inhibition of thromboxane formation in rabbit platelets at 3 hr by administration of 0.1 mg/kg intravenous bolus dose; format: functional; summary of the method: as §1
Oryctolagus cuniculus [10] = assay: Tested for inhibition of thromboxane formation in rabbit platelets at 0.5 hr by administration of 0.5 mg/kg/h perfused dose; format: functional; summary of the method: as §1
Oryctolagus cuniculus [11] = assay: Tested for inhibition of thromboxane formation in rabbit platelets at 3 hr by administration of 10 mg/kg intravenous bolus dose; format: functional; summary of the method: as §1
[12] = target: T1, Thromboxane-A synthase (Rattus norvegicus) (UniProt P49430); assay: Tested for antihypertensive activity in spontaneously hypertensive rats at 100 mg/kg peroral dosage for 2 days; I is inactive; format: functional, organism-based; design: dose 100 mg/kg
T1 sequence (whole entry): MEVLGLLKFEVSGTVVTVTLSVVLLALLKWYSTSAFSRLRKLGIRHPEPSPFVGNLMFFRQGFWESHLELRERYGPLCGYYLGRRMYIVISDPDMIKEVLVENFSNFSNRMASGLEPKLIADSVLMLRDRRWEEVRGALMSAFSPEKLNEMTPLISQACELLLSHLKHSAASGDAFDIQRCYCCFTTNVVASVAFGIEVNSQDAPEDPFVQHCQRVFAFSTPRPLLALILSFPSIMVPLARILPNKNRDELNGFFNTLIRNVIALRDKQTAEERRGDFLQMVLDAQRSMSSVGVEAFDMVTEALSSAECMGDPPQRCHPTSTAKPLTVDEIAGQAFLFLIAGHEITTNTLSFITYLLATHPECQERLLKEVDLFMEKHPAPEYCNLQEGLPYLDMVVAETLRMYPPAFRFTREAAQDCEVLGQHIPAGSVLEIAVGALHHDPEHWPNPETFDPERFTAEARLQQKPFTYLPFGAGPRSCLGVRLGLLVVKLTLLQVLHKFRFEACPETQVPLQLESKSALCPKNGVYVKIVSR
Summary of the method: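 Male 16-week-old Okamoto SHR (mean arterial pressure about 170 mmHg) gavaged with compound suspended in 2% preboiled starch (50 mg/mL) at 100 mg/kg or less, with 0.9% NaCl load 25 mL/kg; identical second dose without saline 24 h later. Mean arterial pressure measured 28 h after first dose; one to three rats per compound.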

Oryctolagus cuniculus [13] = assay: Tested for inhibition of thromboxane formation in rabbit platelets at 1.0 hr by administration of 10 mg/kg intravenous bolus dose; format: functional; summary of the method: as §1
Thromboxane-A synthase = target: T2, Thromboxane-A synthase (Rattus norvegicus, UniProt P49430); assay: Tested for inhibition of thromboxane synthetase from spontaneously hypertensive rats
T2 sequence (P49430 whole entry): T1 sequence (whole entry)
Summary of the method: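 Washed SHR platelets in oxygenated Krebs phosphate buffer pH 7.4 (4.5-6.0 X 10^4 platelets/µL) incubated with vehicle or drug 10 min at 37 °C; stopped with ice and citric acid. TXB2 measured by direct RIA. Percent inhibition is relative to vehicle controls after background subtraction. IC50 is read from a plot of inhibition vs log concentration.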

SMILES: CC(Cn1ccnc1)Cn1c(=O)[nH]c2cc(Cl)ccc2c1=O (stereo unspecified)
- inhibition in vivo at 0.3 mg/kg (Oryctolagus cuniculus [1]): 53.1%
- inhibition in vivo at 0.1 mg/kg (Oryctolagus cuniculus [2]): 73.6%
- inhibition in vivo at 0.3 mg/kg (Oryctolagus cuniculus [3]): 88.9%
- inhibition in vivo at 0.3 mg/kg (Oryctolagus cuniculus [4]): 82.8%
- inhibition in vivo at 0.5 mg/kg (Oryctolagus cuniculus [5]): 98.1%
- inhibition in vivo at 0.1 mg/kg (Oryctolagus cuniculus [6]): 39.5%
- inhibition in vivo at 0.3 mg/kg (Oryctolagus cuniculus [7]): 60.8%
- IC50 (Homo sapiens): 21.2 nM
- inhibition in vivo at 0.1 mg/kg (Oryctolagus cuniculus [8]): 62.8%
- inhibition in vivo at 0.1 mg/kg (Oryctolagus cuniculus [9]): 46.2%
- inhibition in vivo at 0.5 mg/kg/h (Oryctolagus cuniculus [10]): 95.9%

SMILES: O=C(O)c1ccc(OCCn2ccnc2)cc1 [DAZOXIBEN]
- inhibition in vivo at 0.3 mg/kg (Oryctolagus cuniculus [1]): 22.8%
- inhibition in vivo at 0.3 mg/kg (Oryctolagus cuniculus [3]): 45.9%
- inhibition in vivo at 0.3 mg/kg (Oryctolagus cuniculus [4]): 30.1%
- inhibition in vivo at 10 mg/kg (Oryctolagus cuniculus [11]): 74.5%
- Activity [12]: inactive
- inhibition in vivo at 0.3 mg/kg (Oryctolagus cuniculus [7]): 13.6%
- inhibition in vivo at 10 mg/kg (Oryctolagus cuniculus [13]): 94.7%
- IC50 (Homo sapiens): 5030 nM

SMILES: CC(CNC(=O)c1ccccc1N)Cn1ccnc1 (stereo unspecified)
- IC50 (Thromboxane-A synthase): 2500 nM
- Activity [12]: inactive
